Experiments:
Format in all cases: ADME, cell-based
Settings in all cases: hepg2, 24 h
Cytochrome P450 2C9 [1] = target: T1, Cytochrome P450 2C9 (Homo sapiens, UniProt P11712); assay: Metabolic activation assessed as CYP2C9 activation-induced cytotoxicity in human HepG2 cells transfected with human AdCYP2C9 at MOI 10 for 2 days in presence of siNrf2 at 100 uM after 24 hrs by WST-8 assay
Outline: (§1)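 HepG2 cells reverse-transfected with 10 nM siNrf2 at seeding (1.0×10^4 cells/well), incubated 24 h, then infected with CYP2C9-expressing adenovirus (AdGFP as control) at MOI 10 for 2 days in 5% FBS medium. Drugs added for 24 h. Viability read by WST-8 (absorbance 450 nm) or CellTiter-Glo ATP luminescence. Expressed as % of untreated cells; means ± S.D., n = 3; two-tailed t test versus AdGFP cells.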

Cytochrome P450 2C9 [2] = target: T1, Cytochrome P450 2C9; assay: Metabolic activation assessed as CYP2C9 activation-induced cytotoxicity in human HepG2 cells transfected with human AdCYP2C9 at MOI 10 for 2 days in presence of siNrf2 at 50 to 200 uM after 24 hrs by WST-8 assay; outline: as §1
Cytochrome P450 2C9 [3] = target: T1, Cytochrome P450 2C9; assay: Metabolic activation assessed as CYP2C9 activation-induced cytotoxicity in human HepG2 cells transfected with human AdCYP2C9 at MOI 10 for 2 days in presence of siNrf2 at 25 to 100 uM after 24 hrs by WST-8 assay
Cytochrome P450 2C9 [4] = target: T1, Cytochrome P450 2C9; assay: Metabolic activation assessed as CYP2C9 activation-induced cytotoxicity in human HepG2 cells transfected with human AdCYP2C9 at MOI 10 for 2 days in presence of siScramble at 25 to 100 uM after 24 hrs by ATP assay
Outline: (§2)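 HepG2 cells reverse-transfected with 10 nM scrambled control siRNA at seeding (1.0×10^4 cells/well), then after 24 h infected with CYP2C9-expressing adenovirus (AdGFP control) at MOI 10 for 2 days. Drugs added for 24 h. Viability by CellTiter-Glo ATP luminescence, as % of untreated cells; means ± S.D., n = 3; two-tailed t test versus AdGFP cells.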

Cytochrome P450 2C9 [5] = target: T1, Cytochrome P450 2C9; assay: Metabolic activation assessed as CYP2C9 activation-induced cytotoxicity in human HepG2 cells transfected with human AdCYP2C9 at MOI 10 for 2 days in presence of siNrf2 at 25 to 75 uM after 24 hrs by WST-8 assay; outline: as §1
Cytochrome P450 2C9 [6] = target: T1, Cytochrome P450 2C9; assay: Metabolic activation assessed as CYP2C9 activation-induced cytotoxicity in human HepG2 cells transfected with human AdCYP2C9 at MOI 10 for 2 days in presence of siScramble at 50 to 200 uM after 24 hrs by ATP assay; outline: as §2
Cytochrome P450 2C9 [7] = target: T1, Cytochrome P450 2C9; assay: Metabolic activation assessed as CYP2C9 activation-induced cytotoxicity in human HepG2 cells transfected with human AdCYP2C9 at MOI 10 for 2 days in presence of siNrf2 at 50 to 200 uM after 24 hrs by ATP assay; outline: as §1
Cytochrome P450 2C9 [8] = target: T1, Cytochrome P450 2C9; assay: Metabolic activation assessed as CYP2C9 activation-induced cytotoxicity in human HepG2 cells transfected with human AdCYP2C9 at MOI 10 for 2 days in presence of siNrf2 at 100 to 200 uM after 24 hrs by WST-8 assay; outline: as §1

T1 sequence (P11712 whole entry): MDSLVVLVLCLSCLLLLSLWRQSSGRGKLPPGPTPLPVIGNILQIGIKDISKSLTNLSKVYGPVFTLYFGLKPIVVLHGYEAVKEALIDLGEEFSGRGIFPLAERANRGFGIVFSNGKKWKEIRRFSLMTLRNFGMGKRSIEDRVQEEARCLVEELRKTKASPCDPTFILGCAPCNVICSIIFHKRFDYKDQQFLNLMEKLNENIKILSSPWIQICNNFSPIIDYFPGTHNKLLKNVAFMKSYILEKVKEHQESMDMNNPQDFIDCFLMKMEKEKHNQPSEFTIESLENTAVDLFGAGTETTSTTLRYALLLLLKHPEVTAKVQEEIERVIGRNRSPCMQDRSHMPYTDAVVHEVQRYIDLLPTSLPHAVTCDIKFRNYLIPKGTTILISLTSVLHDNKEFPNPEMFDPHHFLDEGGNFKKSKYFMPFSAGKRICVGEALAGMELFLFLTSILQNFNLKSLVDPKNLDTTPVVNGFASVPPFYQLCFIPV

Compound	Activity (Cytochrome P450 2C9 [3])	other results
CC(C)n1c(/C=C/C(O)CC(O)CC(=O)O)c(-c2ccc(F)cc2)c2ccccc21 (stereo not drawn) [FLUVASTATIN]		Activity (Cytochrome P450 2C9 [1]): Toxic; Activity (Cytochrome P450 2C9 [2]): Non-toxic
CCCCc1nc(Cl)c(CO)n1Cc1ccc(-c2ccccc2-c2nn[nH]n2)cc1 [LOSARTAN]	Toxic	Activity (Cytochrome P450 2C9 [4]): Non-toxic
CCCCC(=O)N(Cc1ccc(-c2ccccc2-c2nnn[nH]2)cc1)[C@H](C(=O)O)C(C)C [VALSARTAN]	Toxic	
CCCC(CCC)C(=O)O [VALPROIC ACID]		Activity (Cytochrome P450 2C9 [2]): Non-toxic
CN(C/C=C/C#CC(C)(C)C)Cc1cccc2ccccc12 [TERBINAFINE]	Toxic	Activity (Cytochrome P450 2C9 [4]): Toxic
CCCCc1ncc(/C=C(\Cc2cccs2)C(=O)O)n1Cc1ccc(C(=O)O)cc1 [EPROSARTAN]	Toxic	
CCCCC1=NC2(CCCC2)C(=O)N1Cc1ccc(-c2ccccc2-c2nnn[nH]2)cc1 [IRBESARTAN]	Toxic	
CC(C)C(=O)Nc1ccc([N+](=O)[O-])c(C(F)(F)F)c1 [FLUTAMIDE]		Activity (Cytochrome P450 2C9 [5]): Non-toxic
CCCc1nc2c(C)cc(-c3nc4ccccc4n3C)cc2n1Cc1ccc(-c2ccccc2C(=O)O)cc1 [TELMISARTAN]	Toxic	
CCCCc1nc(Cl)c(C=O)n1Cc1ccc(-c2ccccc2-c2nn[nH]n2)cc1	Non-toxic	
CCCCc1nc(Cl)c(C(=O)O)n1Cc1ccc(-c2ccccc2-c2nn[nH]n2)cc1 [CARBOXYLIC ACID METABOLITE]	Non-toxic	
O=C(O)COc1ccc(C(=O)c2cccs2)c(Cl)c1Cl [TICRYNAFEN]		Activity (Cytochrome P450 2C9 [6]): Non-toxic; Activity (Cytochrome P450 2C9 [7]): Toxic; Activity (Cytochrome P450 2C9 [8]): Toxic
Cc1ccc(-c2nc3ccc(C)cn3c2CC(=O)N(C)C)cc1 [ZOLPIDEM]	Toxic	

— ChEMBL document CHEMBL3525926, “CYP2C9-mediated metabolic activation of losartan detected by a highly sensitive cell-based screening assay” (Drug Metab Dispos, 2011)
